Compound activity (PubChem BioAssay)
Only some compounds are listed: those with a hit (about 3.7% of all), similar ones and a draw of the others.
OX1R antag-1: antagonists of human orexin 1 receptor (OX1R). Orexin/Hypocretin receptor type 1 (Homo sapiens), O43613. OX1R-expressing cells, FRET antagonist read-out. inhibition, % at 6.6 µM. actives 1.8% (n = 330,000). AID 485270, 2010; in the data active = inhibition mostly above about 38%, no sharp cut-off; inactive = mostly below about 40%;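 note: 0% = agonist challenge alone and 100% = reference antagonist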
Target sequence (O43613 whole entry, looked up): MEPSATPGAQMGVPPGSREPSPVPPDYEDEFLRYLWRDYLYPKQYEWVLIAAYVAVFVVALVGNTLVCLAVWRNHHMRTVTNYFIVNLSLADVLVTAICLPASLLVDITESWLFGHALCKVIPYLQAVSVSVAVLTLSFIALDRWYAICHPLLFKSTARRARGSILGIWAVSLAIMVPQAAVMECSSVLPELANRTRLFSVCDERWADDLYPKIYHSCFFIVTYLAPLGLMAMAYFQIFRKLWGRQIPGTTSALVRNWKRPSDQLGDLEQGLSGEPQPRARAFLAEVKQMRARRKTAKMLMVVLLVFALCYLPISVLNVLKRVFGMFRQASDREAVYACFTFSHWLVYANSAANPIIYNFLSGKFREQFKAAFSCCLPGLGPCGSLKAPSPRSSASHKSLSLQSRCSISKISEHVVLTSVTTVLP
GPR7 antagonist: GPR7 receptor antagonists, primary screen, cell-based, fluorescence, single concentration; Neuropeptides B/W receptor type 1 (Homo sapiens), P48145; GPR7-expressing cells, fluorescence antagonist assay; inhibition, % at 4.4 µM; actives 1.1% (n = 290,000); in the data active = inhibition above about 16%, passing the limit was not always enough;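 note: cells stimulated with the agonist NPW; 0% = agonist with vehicle and 100% = vehicle without agonist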
PGE2 EP2 inh: human EP2 receptor antagonists, primary screen, TR-FRET cAMP, C6 glioma cells; actives 0.52% (n = 260,000); inhibition, % at 25 µM; Prostaglandin E2 receptor EP2 subtype (Homo sapiens), P43116; AID 1422, 2008; C6 glioma cells expressing human EP2; cells stimulated with saturating PGE2;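 active = percent inhibition above 40 after rounding to a whole number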;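 note: rat C6 glioma host cells with rolipram phosphodiesterase inhibitor present; the protocol text gives 20 µM as final concentration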
OX1R antag-2: OX1R (HCRTR1) antagonists, primary screen, fluorescence, CHO/OX1R cells, Fluo-8 calcium, orexin A. inhibition, % at 5 µM. actives 0.43% (n = 330,000). Fluo-8 calcium fluorescence. Orexin/Hypocretin receptor type 1 (Homo sapiens), O43613;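 active = inhibition above its plate's threshold, mean inhibition of all tested compounds on the plate plus 3 SD, cut at about 37% in these data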;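 note: 0% = orexin A challenge wells and 100% = SB-334867-A antagonist wells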
EP2 mod: EP2 receptor modulators, cAMP readout, primary screen, cell-based, HTRF cAMP, PGE2 stimulation. Prostaglandin E2 receptor EP2 subtype (Homo sapiens), P43116. actives 0.83% (n = 260,000). induction, % at 25 µM. EP2-expressing cells, cAMP HTRF FRET, PGE2 co-stimulation;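 active = compounds whose cAMP rise, as percent of the full-agonist control response, exceeds 60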;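 note: rat C6 glioma line stably carrying human EP2 under a CMV promoter; the protocol text gives 20 µM as final concentration; 100% = response of wells given 1 µM PGE2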
CHO parental Ca: ATP-evoked calcium signal inhibitors, parental CHO, primary screen, counter-screen for OX1R antagonist project, cell-based, fluorescence, Fluo-8 calcium dye; inhibition, % at 5.6 µM; actives 0.63% (n = 330,000); parental CHO-K1, ATP-induced calcium, Fluo-8 fluorescence;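 active = inhibition above that plate's mean sample inhibition plus 3 SD, cut at about 26% in these data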;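 note: 0% = ATP-challenged DMSO wells and 100% = DMSO wells without ATP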
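Material: parental CHO cells / Compound: single nominal dose of 5.6 µM per compound / Signal: Fluo-8 fluorescence / Replicates: singlicate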
* marks the source's active call; other numbers are inactive results; / = not tested or not shown; ! = repeats disagree.

SMILES | OX1R antag-1 | GPR7 antagonist | PGE2 EP2 inh | OX1R antag-2 | EP2 mod | CHO parental Ca
COc1ccc(OC)c(NC2=NCCCS2)c1 | 19 | -16 | 7 | -10 | 4 | -5
CC(Cc1ccc(O)cc1)NCC(O)c1cc(O)cc(O)c1 (centres undefined) | 11 | / | 7 | -5 | 82* | -5
CCOC(=O)c1nc2ccccc2c(=O)n1-c1ccc(C)cc1 | -6 | -3 | 14 | -3 | 21 | -8
c1cc2c(c(NC3=NCCN3)c1)CCCC2 | / | / | 43* | / | -12 | /
Cc1ccc2c(c1)C(c1ccccc1)=NCC(=O)N2C | 9 | / | / | -13 | / | -8
O=C(O)C[SH+]CC(=O)O.O=C(O)C[SH+]CC(=O)O.[Cu] | / | / | 44* | / | 17 | /
O=C(COC(=O)Cc1ccccc1)NC(=O)NC1CCCCC1 | 12 | / | / | -15 | / | -12
CC[C@@]1(O)C(=O)OCc2c1cc1n(c2=O)Cc2cc3c(NC(=O)CN)cccc3nc2-1 | 38* | 11 | 5 | 11 | 2 | -6
Oc1ccc(-[n+]2c(-c3ccccc3)cc(-c3ccccc3)cc2-c2ccccc2)cc1 | 20 | / | / | 37 | / | 44*
CC(=O)/C=C/c1ccccc1 | 0 | / | / | 1 | / | -1
CN(C)c1ccc(/C=C/c2cc[n+](C)c3ccccc23)cc1 | / | -3 | 56* | / | -87 | /
CCN(CC)CCC(=O)O[C@H]1CC[C@]2(C)C3CC[C@@]4(C)C(CC[C@]4(C)O)C3CC[C@H]2C1 (some centres undefined) | 5 | / | / | 19 | / | 0
C[CH2][Hg][S]c1ccccc1C(=O)O | 3 | / | 115* | 89* | -38 | 73*
O=C1NC(=O)N(c2ccccc2)C(=O)/C1=C/c1ccc(Sc2ccccc2)o1 | 8 | -7 | 41* | 8 | -3 | -4
Clc1ccc(C[n+]2c(-c3ccccc3)cc(-c3ccccc3)cc2-c2ccccc2)cc1 | 3 | / | / | 63* | / | 63*
CCCCCCCCCCCCCCCC[n+]1ccccc1 | / | / | 69* | / | -44 | /
NC(=O)c1c([N+](=O)[O-])no[n+]1[O-] | / | / | 119* | / | -102 | /
CCOc1cc2c(cc1OCC)-n1cccc1C(c1cccc(F)c1)NC2 (centres undefined) | 8 | 5 | / | -28 | / | -18
CN1C2CCC1CC(OC(=O)c1ccc([N+](=O)[O-])cc1)C2 (centres undefined) | 39 | 4 | 13 | -7 | -14 | -8
Cc1ccc2c(c1N)C(=O)c1ccccc1C2=O | 40* | / | / | 19 | / | 4
Cc1ccc(C2=CCN(CC(=O)N3CCCCC3)CC2)o1 | / | / | / | / | -82 | /
CC(C)c1cc(Br)c(NC(=O)Nc2cccnc2)c(Br)c1 | -5 | -12 | / | -10 | / | -12
C[C@]12CC[C@H](O)CC1=CC[C@@H]1[C@@H]2CC[C@]2(C)C(=O)CC[C@@H]12 | 15 | / | 12 | -5 | 14 | -8
C[C@@H]1O[C@H](OC2[C@@H](O)[C@H](O)C(O)[C@H](O)[C@H]2O)[C@@H](N)C[C@H]1N=C(N)C(=O)O (some centres undefined) | / | / | 51* | / | 11 | /
Nc1ccccc1C(=O)OCCc1ccccc1 | 8 | / | / | -13 | / | -25
SMILES | OX1R antag-1 | GPR7 antagonist | PGE2 EP2 inh | OX1R antag-2 | EP2 mod | CHO parental Ca
C[C@]12CC[C@H](O)C[C@@H]1CC[C@H]1[C@H]2CC[C@@]2(C)[C@H](C3=CC(=O)OC3)[C@H](O)C[C@]12O | / | / | 43* | / | 4 | /
O=C1NC(=O)N(CCNc2ncc(C(F)(F)F)cc2Cl)C(=O)C1/C=N/OCc1c(F)cccc1Cl (centres undefined) | 13 | 14 | / | -4 | -18 | 1
Cc1ccc(NC(=[OH+])c2cc3ccccc3cc2O)c(C)c1.Cc1ccc(NC(=[OH+])c2cc3ccccc3cc2O)c(C)c1.[Ni] | / | / | 43* | / | -6 | /
CCOC(=O)c1ccc2[nH]c(-c3ccc(S(=O)(=O)F)cc3)cc(=O)c2c1 | -6 | -3 | 51*! | 13 | -13 | 15
COCCCn1c(N)c(C(=O)NCCC(C)C)c2nc3ccccc3nc21 | 7 | -2 | 10 | -20 | 42 | -16
Cc1cc(OCC(=O)NCC(O)c2ccccc2)c2c3c(c(=O)oc2c1)CCCC3 (centres undefined) | 16 | 0 | / | -14 | / | -20
CC1(C(O)(C#CCN2CCCCC2)c2ccccc2)CCCC1 (centres undefined) | 20 | 18 | 11 | -17 | -17 | -15
CCOc1ccc(N=Cc2c(O)n(-c3ccc(C)c(C)c3)c(=O)[nH]c2=O)cc1 | 11 | 2 | 6 | -23 | -36 | -16
O=C(Nc1ccc([As](=O)(O)O)cc1)Nc1cccc(Cl)c1Cl | / | / | 58* | / | 2 | /
Oc1cc(Cl)ccc1Oc1ccc(Cl)cc1Cl | 45* | / | 9 | 25 | / | 67*
CN(C)C(=O)Oc1ccc([N+](=O)[O-])cc1 | 15 | -6 | 6 | -9 | 5 | 2
CN(C)c1ccc(/C=C/C=C/c2sc3ccccc3[n+]2C)cc1 | 25 | -8 | 46* | -7 | -77 | 9
O=[N+]([O-])c1ccc(NC2CCCC2)c2ccncc12 | 31 | 19 | / | -2 | / | 22
O=C1NS(=O)c2cc([N+](=O)[O-])cc([N+](=O)[O-])c21 (centres undefined) | 67* | -7 | 12 | -1 | -7 | -8
Cn1ccnc1C1(O)CC2CCC(C1)N2CC(=O)Nc1cccc(Cl)c1Cl (centres undefined) | / | / | / | / | -55 | /
COc1ccc(CCn2c(O)c(C=NCCCO)c(=O)[nH]c2=O)cc1OC | 27 | -9 | 14 | -15 | 27 | -16
CN1CCC(N(C)c2nc(-c3ccccc3)nc3ccccc23)CC1 | 6 | -1 | 8 | -19 | -26 | -16
CN[C@@H]1C[C@@H](c2ccc(Cl)c(Cl)c2)c2ccccc21 | -2 | 47* | 17 | -7 | 0 | 7
